An excerpt weighted towards active compounds, which were near 4.3% of everything screened.
RAM network inh = blocks the yeast RAM network | actives 1.8% (n = 190,000) | inhibition, % at 50 µM | S. cerevisiae dse1pr::URA3 reporter, 5-FOA growth OD615, 2 d; analog-sensitive cbk1-as2 kinase mutant strain | AID 868;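 active = inhibition above a set limit, 3 SD over mean compound inhibition, cut at about 8.4% in these data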;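 note: 0% = DMSO-only wells with no growth and 100% = 10 µM 1-NA-PP1 full growth; inhibition rescues growth on 5-FOA so higher OD means more RAM inhibition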
Yeast life ext = yeast lifespan extension. S. cerevisiae growth with nicotinamide, OD615; deaD strain in restrictive glucose medium. inhibition of the nicotinamide effect, % at 10 µM. actives 0.68% (n = 130,000). AID 775;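 active = inhibition above a set limit, placed 3 SD over the median of all compounds, cut at about 26% in these data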;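 note: 0% = nicotinamide-treated wells and 100% = cells grown without nicotinamide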
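Assay system: engineered S. cerevisiae DeaD replicative-lifespan strain, galactose-grown log-phase cells; Buffer or medium: CSMM-D glucose medium, restrictive; Probe or stimulus: nicotinamide 1.5 mM; Compound: single dose 10 µM compound, 0.25% DMSO; Schedule: 4 h preincubation then 48 h treatment at 30 °C; Technique: OD615 measurement.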
BB579 growth dn = chemicals that inhibit yeast BB579 growth in restrictive medium (lifespan-shortening candidates); S. cerevisiae BB579 growth, OD615, 48 h; inhibition, % at 10 µM; actives 0.51% (n = 140,000);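 active = inhibition above a set limit, 3 SD over the mean compound inhibition, cut at about 44% in these data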
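Test system: S. cerevisiae DeaD strain BB579 yeast; Medium: restrictive CSMM-D medium; Compound: one dose, 10 µM compound with 0.25% DMSO; Incubation: 4 h cell preincubation, 48 h compound exposure, 30 °C humidified; Signal: OD at 615 nm; Benchmarks: amphotericin B at 10 µg/mL as positive control.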
WT yeast gro inh = growth inhibition of WT yeast, mitochondrial fusion screen | inhibition, % at 10 µM | actives 2.1% (n = 190,000) | mitochondrial fusion phenotypic screen, WT strain | AID 1362; in the data active = inhibition above about 58%; tested in S. cerevisiae
Numbers without * were called inactive; . = no result given.

SMILES | RAM network inh | Yeast life ext | BB579 growth dn | WT yeast gro inh
CCCc1cc(-c2nc(N)ncc2-c2ccc3c(c2)OCCCO3)c(O)cc1OC | 6 | 2 | -32 | 85*
CN(c1ccccc1)c1nc2ccsc2c(=O)s1 | 2 | 88* | -31 | 11
N#Cc1ccccc1NC(=O)C1CC(=O)N(c2ccc3c4c(cccc24)CC3)C1 (centres undefined) | 2 | 0 | -50 | -14
CCc1ccccc1NC(=S)N(Cc1cccs1)C1CCCC1 | 3 | . | . | 71*
CCc1ccc(OCCOCC(O)CNC2CCCC2)cc1 (centres undefined) | 2 | . | . | 6
Cc1cc2occ(CC(=O)NCc3cccs3)c2cc1C(C)C | 2 | 3 | -20 | -25
O=C(COC(=O)/C=C/c1ccccc1Cl)NCCc1ccc(Cl)cc1Cl | 8.6* | 4 | -27 | 10
COc1cc(/C=C2\SC(=S)N(Nc3ncc(C(F)(F)F)cc3Cl)C2=O)ccc1O | 2 | -15 | -35 | 83*
Cc1sc2nc(C(C)C)nc(SCC(=O)N3CCN(C(=O)c4ccco4)CC3)c2c1C | 2 | -3 | -32 | 20
Cc1ccc(C)c(S(=O)(=O)NC(C)C(=O)Nc2ccc(-c3nc4ccccc4s3)cc2)c1 (centres undefined) | 2 | -7 | -19 | -3
COC(=O)c1cc(=O)n(CCc2ccc(OC)c(OC)c2)c(=Nc2ccc(F)c(Cl)c2)s1 | 3 | -10 | -2 | 12
CCCCOC(=O)c1nc(Cl)c(Cl)c(N)c1Cl | 0 | -8 | -33 | -7
COc1ccc(N(C(=O)CNC(=O)c2cccs2)C(C(=O)NCC2CCCO2)c2ccccc2)cc1OC (centres undefined) | 3 | . | . | 2
Cc1ccc(Cl)cc1Nc1nc(-c2sc(NC(=O)c3ccccc3)nc2C)cs1 | 9.3* | -4 | -84 | -8
CN(C)CCCNc1ccc(-c2nn(C)c(=O)c3ccccc23)cc1[N+](=O)[O-] | 1 | . | . | -1
COc1cc([N+](=O)[O-])ccc1NC(=O)C[n+]1ccccc1C | 1 | -10 | -24 | 8
CCOc1ccc(C(=O)/C=C/Nc2ccc(S(=O)(=O)Nc3onc(C)c3C)cc2)cc1 | 6 | 4 | -23 | -11
COc1ccc(C(N)=O)cc1NC(=O)c1cccc(F)c1 | 1 | -10 | -38 | 65*
Cc1cc(C)nc(N2CCCC(C(=O)NCc3cccs3)C2)n1 (centres undefined) | 1 | -18 | -8 | 70*
O=C(O)C(Cc1ccccc1)N1C(=O)/C(=C/c2ccccc2)SC1=S (centres undefined) | 5 | 33* | -36 | -21
C/C(=N\Nc1cc(-c2ccccc2)nc(-c2ccccc2)n1)c1ccc(O)c(C)c1 | 4 | -4 | -56 | 92*
CCSC1=NSC2=NC(=O)/C(=C\c3coc4ccccc4c3=O)C(=N)N12 | 4 | 38* | -16 | -13
O=C(C(Cc1ccccc1)n1cccc1)N1CCN(c2cccc(Cl)c2)CC1 (centres undefined) | 8.7* | 2 | -5 | 34
CCc1cccc(C)c1NC(=O)CCCSc1nc2ccccc2s1 | 8 | 8 | -19 | -3
CCOC(=O)c1cnc(-c2ccccc2)nc1Oc1cccc(Cl)c1 | 8.9* | -3 | -35 | -12
SMILES | RAM network inh | Yeast life ext | BB579 growth dn | WT yeast gro inh
COc1ccc(CN(C)C2c3ccccc3-c3ccccc32)cc1 | 1 | -1 | -12 | 69*
CCOC(=O)N1CCC(Nc2c(N3CCN(c4cccc(C(F)(F)F)c4)CC3)c(=O)c2=O)CC1 | 3 | -9 | -63 | -3
CCOC(=O)C1=C(C)N=c2s/c(=C/c3ccco3)c(=O)n2C1c1cccc(OC)c1 (centres undefined) | 9.5* | 1 | -40 | -30
Cc1ccc(C(C2C(=O)CC(C)(C)CC2=O)C2C(=O)CC(C)(C)CC2=O)s1 | -1 | 34* | -40 | 25
CN(C)C=NC(=O)c1ccc(N2CCN(c3ncc(C(F)(F)F)cc3Cl)CC2)cc1 | 9.0* | -11 | 9 | 2
CCN1CCN(C(=O)c2oc(=O)c3ccccc3c2-c2ccc(C)cc2)CC1 | 0 | -10 | 23 | 3
COc1ccccc1CCNC(=O)Nc1cccc([N+](=O)[O-])c1 | 0 | . | . | 13
Cc1csc(NC(=O)Cc2coc3cc(C)c(C(C)C)cc23)n1 | 2 | -18 | 83* | 51
COc1cccc(-c2nc(-c3ccccc3)nc(N3CCN(C)CC3)c2C#N)c1 | 1 | . | . | 81*
O=C(O)C(Cc1c[nH]c2ccccc12)N1C(=O)C2C3c4ccccc4C(c4ccccc43)C2C1=O (centres undefined) | 2 | . | . | -9
Cc1cc(=O)oc2cc(OCC3CC(c4ccc(N(C)C)cc4)=NO3)ccc12 (centres undefined) | 7 | -6 | -34 | 6
Cc1csc(SC(C)C(=O)Nc2ccc(Cl)cn2)n1 (centres undefined) | 2 | -4 | -29 | -14
O=C(C[n+]1ccn(CCCNP2(=O)C=C(c3ccccc3)OC(c3ccccc3)=C2)c1)c1cccs1 | 1 | . | . | 4
COc1ccc(/C=C/C(=O)c2cc(Br)ccc2OC(=O)c2ccco2)cc1OC | 5 | 2 | -25 | 65*
CCCCOC(=O)n1c(=O)oc2cc(S(=O)(=O)N3CCCCC3)ccc21 | 1 | 68* | -46 | -20
CC1CCN(c2nc3ccccc3nc2C(C#N)C(=O)OC2CCCCC2)CC1 (centres undefined) | 4 | -8 | -46 | .
COc1ccc(/C=C2/SC(=S)N(CCC(=O)O)C2=O)cc1 | 4 | -9 | -57 | 0
CCNC(=S)N/N=C(\C)c1ccc2ccccc2c1 | 2 | . | . | 72*
C/C=C(\C)CN1CCN(c2cc(C)ccc2C)CC1 | 0 | -5 | -12 | 59*
CCOC(=O)c1sc2nc(CC(=O)OC)nc(NCc3ccco3)c2c1C | 11* | -15 | -40 | -10
CCSc1cnn(-c2ccccc2)c(=O)c1SCC | 1 | -1 | -11 | -18
O=C(CSc1nnc(NC(=O)C2CC2)s1)NCc1ccco1 | 0 | 2 | -24 | 8
C/C(=N\NC(=O)c1ccccc1[N+](=O)[O-])c1c(O)cc(C)oc1=O | -1 | 33* | -9 | -6
CCOC(=O)C1=C(N)OC2=C(C(=O)CC(C)(C)C2)C1c1cccs1 (centres undefined) | -1 | . | -48 | -27
C/C(N)=C(/C#N)C(=O)CSc1nc2ccccc2n1CC(C)C | 2 | . | . | -6
SMILES | RAM network inh | Yeast life ext | BB579 growth dn | WT yeast gro inh
Cc1ccc(NC(=O)Nc2nc(-c3ccc(C)s3)cs2)cc1 | 2 | 87* | -17 | 14
O=C(CC1SC(=O)N(c2ccccc2)C1=O)Nc1ccccc1 (centres undefined) | 8 | 16 | 4 | -7
CC(C)N(Cc1ccccc1)C(=S)NC1CCCCC1 | -1 | . | . | 64*
CCCNC(=O)CCC(NS(=O)(=O)c1ccc(C)cc1)C(=O)NCCC (centres undefined) | 2 | 80* | -33 | -11
S=c1[nH]c(-c2ccccc2)cn1/N=C/c1cccc2ccccc12 | 2 | . | . | 75*
O=C(NC(=S)Nc1ccccc1)c1ccc(-c2ccccc2)cc1 | 9.4* | 8 | -17 | 8
Cc1ccc(C(=O)NCC(=O)N/N=C/c2cccs2)cc1C | 0 | . | . | -3
